In ChEMBL document CHEMBL3526062, “Role of human UDP-glucuronosyltransferases in the biotransformation of the triazoloacridinone and imidazoacridinone antitumor agents C-1305 and C-1311: highly selective substrates for UGT1A10” (Drug Metab Dispos, 2012):

Key:
[1] = target: T1, UDP-glucuronosyltransferase 1A7 (Homo sapiens, UniProt Q9HAW7); experiment: Drug metabolism assessed as human recombinant UGT1A7-mediated compound formation treated with C-1311 for 60 mins by ESI-MS/UV-vis spectroscopy in presence of 3 mM UDP-GlcUA; format: ADME; settings: recombinant enzyme, 1 h
T1 sequence (Q9HAW7 whole entry): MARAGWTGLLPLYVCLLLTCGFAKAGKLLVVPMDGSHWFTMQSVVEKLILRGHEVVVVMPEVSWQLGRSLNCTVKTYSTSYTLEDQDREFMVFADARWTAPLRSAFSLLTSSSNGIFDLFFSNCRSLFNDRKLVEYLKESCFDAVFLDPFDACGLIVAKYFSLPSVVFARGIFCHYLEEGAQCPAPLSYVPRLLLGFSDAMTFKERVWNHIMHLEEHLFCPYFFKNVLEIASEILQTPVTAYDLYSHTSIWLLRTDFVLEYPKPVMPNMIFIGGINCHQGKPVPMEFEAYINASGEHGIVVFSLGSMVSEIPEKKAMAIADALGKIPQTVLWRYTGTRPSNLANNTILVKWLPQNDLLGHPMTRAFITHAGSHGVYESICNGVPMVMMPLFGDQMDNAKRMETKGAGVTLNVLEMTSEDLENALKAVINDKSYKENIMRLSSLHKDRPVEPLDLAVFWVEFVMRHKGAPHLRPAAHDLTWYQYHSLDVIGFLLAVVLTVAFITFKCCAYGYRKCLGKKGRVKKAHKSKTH

[2] = target: T2, UDP-glucuronosyltransferase 1A1 (Homo sapiens, UniProt P22309); experiment: Drug metabolism assessed as human recombinant UGT1A1-mediated compound formation treated with C-1311 for 60 mins by ESI-MS/UV-vis spectroscopy in presence of 3 mM UDP-GlcUA; format: ADME; settings: recombinant enzyme, 1 h
T2 sequence (P22309 whole entry): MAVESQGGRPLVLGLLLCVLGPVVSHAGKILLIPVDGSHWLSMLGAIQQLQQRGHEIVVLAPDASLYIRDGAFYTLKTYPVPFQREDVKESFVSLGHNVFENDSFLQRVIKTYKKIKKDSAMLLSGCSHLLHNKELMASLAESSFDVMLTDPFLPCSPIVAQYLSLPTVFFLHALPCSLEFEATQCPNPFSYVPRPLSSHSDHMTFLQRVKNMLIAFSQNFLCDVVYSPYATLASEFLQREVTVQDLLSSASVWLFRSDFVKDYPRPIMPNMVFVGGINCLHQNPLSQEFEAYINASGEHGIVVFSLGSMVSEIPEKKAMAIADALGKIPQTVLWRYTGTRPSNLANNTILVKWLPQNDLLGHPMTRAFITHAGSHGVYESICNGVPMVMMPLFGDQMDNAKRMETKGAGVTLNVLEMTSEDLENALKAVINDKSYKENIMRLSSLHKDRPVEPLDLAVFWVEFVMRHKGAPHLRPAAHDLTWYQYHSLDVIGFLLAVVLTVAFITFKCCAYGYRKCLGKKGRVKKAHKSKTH

[3] = target: T3, UDP-glucuronosyltransferase 1A9 (Homo sapiens, UniProt O60656); experiment: Drug metabolism assessed as human recombinant UGT1A9-mediated compound formation treated with C-1311 for 60 mins by ESI-MS/UV-vis spectroscopy in presence of 3 mM UDP-GlcUA; format: ADME; settings: recombinant enzyme, 1 h
T3 sequence (O60656 whole entry): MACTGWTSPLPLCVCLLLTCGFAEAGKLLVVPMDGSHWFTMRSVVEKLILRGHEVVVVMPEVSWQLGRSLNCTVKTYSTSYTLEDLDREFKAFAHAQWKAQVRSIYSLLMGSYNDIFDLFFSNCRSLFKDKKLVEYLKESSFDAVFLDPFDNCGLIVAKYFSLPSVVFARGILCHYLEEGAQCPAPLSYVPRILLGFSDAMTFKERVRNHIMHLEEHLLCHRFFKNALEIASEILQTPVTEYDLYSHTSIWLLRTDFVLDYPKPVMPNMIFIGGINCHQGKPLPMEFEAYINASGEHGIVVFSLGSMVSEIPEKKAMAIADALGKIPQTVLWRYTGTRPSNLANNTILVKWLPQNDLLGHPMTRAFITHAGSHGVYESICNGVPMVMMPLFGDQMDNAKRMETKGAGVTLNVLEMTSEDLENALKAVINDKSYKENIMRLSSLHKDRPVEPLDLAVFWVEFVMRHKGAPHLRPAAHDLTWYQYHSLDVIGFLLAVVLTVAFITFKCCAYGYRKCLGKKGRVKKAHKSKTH

[4] = target: T4, UDP-glucuronosyltransferase 1A10 (Homo sapiens, UniProt Q9HAW8); experiment: Drug metabolism assessed as human recombinant UGT1A10-mediated compound formation treated with C-1305 for 60 mins by ESI-MS/UV-vis spectroscopy in presence of 3 mM UDP-GlcUA; format: ADME; settings: recombinant enzyme, 1 h
T4 sequence (Q9HAW8 whole entry): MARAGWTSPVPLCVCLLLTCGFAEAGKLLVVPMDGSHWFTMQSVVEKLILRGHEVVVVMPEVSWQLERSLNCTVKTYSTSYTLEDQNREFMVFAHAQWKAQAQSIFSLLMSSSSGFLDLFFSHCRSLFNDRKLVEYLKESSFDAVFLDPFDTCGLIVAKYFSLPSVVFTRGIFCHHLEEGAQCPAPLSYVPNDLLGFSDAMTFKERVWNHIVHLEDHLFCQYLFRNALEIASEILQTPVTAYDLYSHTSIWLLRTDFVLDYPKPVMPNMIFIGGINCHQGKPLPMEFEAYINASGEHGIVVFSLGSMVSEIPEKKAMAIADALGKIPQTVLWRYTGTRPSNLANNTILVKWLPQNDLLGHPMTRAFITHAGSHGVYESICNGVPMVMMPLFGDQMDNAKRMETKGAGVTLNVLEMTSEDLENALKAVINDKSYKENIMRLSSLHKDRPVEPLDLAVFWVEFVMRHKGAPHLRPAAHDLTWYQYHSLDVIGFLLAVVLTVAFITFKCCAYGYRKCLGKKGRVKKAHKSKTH
Summary of the method: (§1)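 His-tagged recombinant human UGT expressed in baculovirus-infected insect cells, levels normalized by anti-His Western blot; 5 μg membrane protein incubated 60 min at 37°C in […] pH 7.4, 5 mM MgCl2, 5 mM saccharolactone, 2% DMSO, substrate 100 or 200 μM; started with UDP-GlcUA; ethanol stop, centrifuged; supernatant by reversed-phase HPLC-UV/ESI-MS; glucuronide confirmed by β-glucuronidase hydrolysis; triplicate.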

[5] = target: T1, UDP-glucuronosyltransferase 1A7; experiment: Drug metabolism assessed as human recombinant UGT1A7-mediated compound formation treated with C-1305 for 60 mins by ESI-MS/UV-vis spectroscopy in presence of 3 mM UDP-GlcUA; format: ADME; settings: recombinant enzyme, 1 h; summary of the method: as §1
[6] = Drug metabolism in human intestinal microsomes assessed as metabolite formation treated with C-1305 for 60 mins by ESI-MS/UV-vis spectroscopy in presence of 3 mM UDP-GlcUA; format: ADME, Intestine, Microsome; settings: 1 h
Summary of the method: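 Recombinant human UGT1A1 or UGT1A9 (5 μg protein), or single-donor human liver or intestinal microsomes (20 μg), incubated in Tris-HCl pH 7.4 with 5 mM MgCl2, 5 mM saccharolactone, 2% DMSO and 100 or 200 μM substrate. Started with UDP-GlcUA, 60 min at 37°C, in triplicate. Product identified by HPLC with positive-ion ESI-MS and UV/Vis spectra, and confirmed by β-glucuronidase hydrolysis.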

Measured: Drug metabolism

CCN(CC)CCNc1ccc2ncn3c4ccc(O)cc4c(=O)c1c23 [C-1311]
metabolite_detected: [1] | [2] | [3]

CN(C)CCCNc1ccc2nnn3c4ccc(O)cc4c(=O)c1c23
metabolite_detected: [4] | [5] | [6]
